For data set [1], the target named is T1, C-X-C chemokine receptor type 4 (Homo sapiens, UniProt P61073). The data set is described as follows: Antagonist activity at CXCR4 receptor in human SupT1 cells assessed as inhibition of SDF-1alpha-induced calcium release at 1 uM preincubated for 2 to 3 mins followed by SDF-1alpha addition by Fluo-4AM dye based fluorescence assay relative to control. It counts as functional, cell-based. The procedure, abridged:
(§1)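 SupT1 cells loaded with Fluo-4AM (2 µM) plus probenecid (5 µM) for 30 min at 37°C in HBSS/20 mM HEPES, washed; 1×10⁶ cells/mL exposed to compound 2–3 min, then stimulated with 50 nM SDF-1α; fluorescence read at […]/510em.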

Data set [2] addresses T1, C-X-C chemokine receptor type 4. As to the kind of experiment: Antagonist activity at CXCR4 receptor in human SupT1 cells assessed as inhibition of SDF-1alpha-induced calcium release preincubated for 2 to 3 mins followed by SDF-1alpha addition by Fluo-4AM dye based fluorescence assay. It counts as functional, cell-based. The procedure, abridged:
as §1

For data set [3] the target is unchanged. As to the kind of experiment: Antagonist activity at CXCR4 (unknown origin) in CHO cells assessed as reduction in SDF-1alpha-induced Akt phosphorylation level at 50 uM incubated for 30 mins followed by SDF1-alpha addition measured after 5 mins by Western blot analysis. It counts as cell-based. In a few lines:
(§2)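 CXCR4-expressing CHO cells grown in DMEM with 10% FBS, seeded at 10^6 cells/well for 24 h, then moved to serum-free medium. Cells were pretreated with 50 μM peptide for 30 min, then stimulated with 12.5 nM SDF-1α for 5 min. Lysates were adjusted to 3 mg/mL, run on 12% SDS-PAGE and immunoblotted for phospho-AKT/ERK with ECL detection. Bands were quantified by densitometry as % control.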

Data set [4] shares this target. The data set is described as follows: Competitive binding affinity to CXCR4 in human SupT1 cells incubated for 40 mins by 12G5 antibody based fluorescence analysis. It counts as cell-based.
Data set [5] deals with C-X-C chemokine receptor type 4 (Homo sapiens), P61073 [E288Q]. The data set is described as follows: Binding affinity to CXCR4 E288Q mutant (unknown origin) expresssed in CHO cells at 200 nM incubated for 30 mins by 12G5 antibody based fluorescence analysis. It counts as cell-based. In a few lines:
(§3)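 Wild-type or mutant CXCR4 cells (5×10⁵/well) incubated with single 200 nM concentration in FACS buffer (0.5% BSA, 0.05% azide in PBS) plus 12G5 anti-CD184 antibody, 30 min on ice; washed, FITC anti-mouse IgG 30 min on ice; fluorescence 485ex/528em; duplicates, ≥3 independent experiments, normalized as percent of control.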

The subject of data set [6] is C-X-C chemokine receptor type 4 (Homo sapiens), P61073 [Q200A]. As to the kind of experiment: Binding affinity to CXCR4 Q200A mutant (unknown origin) expresssed in CHO cells at 200 nM incubated for 30 mins by 12G5 antibody based fluorescence analysis. It counts as cell-based. In a few lines: (§4)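 Mutational mapping in CHO cells expressing wild-type or mutant CXCR4, 5×10^5 cells/well. Cells were incubated with a single 200 nM peptide concentration plus 12G5 anti-CD184 antibody in FACS buffer on ice for 30 min. FITC anti-mouse IgG was then added for 30 min on ice. Fluorescence was read at 485/528 nm and normalized to control, in duplicate across at least three experiments.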

Data set [7] concerns C-X-C chemokine receptor type 4 (Homo sapiens), P61073 [D262N]. As to the kind of experiment: Binding affinity to CXCR4 D262N mutant (unknown origin) expresssed in CHO cells at 200 nM incubated for 30 mins by 12G5 antibody based fluorescence analysis. It counts as cell-based. In a few lines:
as §3

In data set [8] the test system is C-X-C chemokine receptor type 4 (Homo sapiens), P61073 [W195A]. The data set is described as follows: Competitive binding affinity to CXCR4 W195A mutant (unknown origin) expresssed in CHO cells at 200 nM incubated for 30 mins by 12G5 antibody based fluorescence analysis. It counts as cell-based. In a few lines: as §3
C-X-C chemokine receptor type 4 (Homo sapiens), P61073 [W195A], sequence (P61073 whole entry W195A): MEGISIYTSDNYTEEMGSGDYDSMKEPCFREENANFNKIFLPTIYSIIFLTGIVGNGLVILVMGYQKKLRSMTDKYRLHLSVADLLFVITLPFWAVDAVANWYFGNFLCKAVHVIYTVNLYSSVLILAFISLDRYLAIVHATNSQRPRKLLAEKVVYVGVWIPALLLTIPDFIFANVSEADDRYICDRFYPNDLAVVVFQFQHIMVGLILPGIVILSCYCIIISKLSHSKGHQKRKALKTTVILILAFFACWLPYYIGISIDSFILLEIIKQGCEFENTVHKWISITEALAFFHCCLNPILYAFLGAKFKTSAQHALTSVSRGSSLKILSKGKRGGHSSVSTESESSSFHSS
The subject of data set [9] is C-X-C chemokine receptor type 4 (Homo sapiens), P61073 [V112A]. The data set is described as follows: Competitive binding affinity to CXCR4 V112A mutant (unknown origin) expresssed in CHO cells at 200 nM incubated for 30 mins by 12G5 antibody based fluorescence analysis. It counts as cell-based. The procedure, abridged: as §4
Data set [10] relates to C-X-C chemokine receptor type 4 (Homo sapiens), P61073 [Y116A]. As to the kind of experiment: Competitive binding affinity at CXCR4 Y116A mutant (unknown origin) expressed in CHO cells at 200 nM incubated for 30 mins by 12G5 antibody based fluorescence analysis. It counts as cell-based. The procedure, abridged:
as §3

For data set [11], the system named is C-X-C chemokine receptor type 4 (Homo sapiens), P61073 [W94A]. As to the kind of experiment: Competitive binding affinity at CXCR4 W94A mutant (unknown origin) expressed in CHO cells at 200 nM incubated for 30 mins by 12G5 antibody based fluorescence analysis. In kind it is cell-based. In a few lines:
as §3

The test system of data set [12] is C-X-C chemokine receptor type 4 (Homo sapiens), P61073 [Y45A]. As to the kind of experiment: Competitive binding affinity to CXCR4 Y45A mutant (unknown origin) expressed in CHO cells at 200 nM incubated for 30 mins by 12G5 antibody based fluorescence analysis. It counts as cell-based. In a few lines:
as §3

Another data set concerns PBMC. The data set is described as follows: Cytotoxicity against HIV1 NL4-3 infected in human PBMC cells assessed as cell viability at 50 uM preincubated with cells for 2 hrs followed by viral infection for 2 hrs and measured after 5 days by CellTiter-Blue assay. Conditions: 120 h. It counts as cell-based. In a few lines:
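PBMCs were seeded at the anti-HIV assay densities and treated in parallel under the same X4 infection and compound exposure conditions. After 5 days at 37°C, viability was read by CellTiter-Blue fluorescence (560/590 nm). The top concentration tested was 50 μM.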

The test system of data set [13] is Human immunodeficiency virus 1. The data set is described as follows: Antiviral activity against Human immunodeficiency virus 1 NL4-3 infected in human PBMC cells assessed as reduction in intracellular p24 level at 100 nM preincubated with cells 2 hrs followed by viral infection and measured after 24 hrs by ELISA. In kind it is functional. The procedure, abridged: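 PBMCs from healthy donors (2.5×10^6 cells/mL) were exposed to compound for 2 h, washed, and infected with HIV-1 NL4-3 at MOI 0.02 for 2 h at 37°C. Cells were washed, resuspended in complete medium and incubated 24 h. Cells were then lysed with protease inhibitor, and intracellular p24 was quantified by ELISA.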

Data set [14] concerns the target T1, C-X-C chemokine receptor type 4. The data set is described as follows: Antagonist activity at CXCR4 (unknown origin) in CHO cells assessed as reduction in SDF-1alpha-induced ERK phosphorylation level at 50 uM incubated for 30 mins followed by SDF1-alpha addition measured after 5 mins by Western blot analysis. It counts as cell-based. In a few lines: as §2
Data set [15] has the same target. The data set is described as follows: Competitive binding affinity to CXCR4 receptor (unknown origin) expressed in CHO cells incubated for 40 mins by 12G5 antibody based fluorescence analysis. It counts as cell-based.
Data set [16] can be described thus: Stability of compound in water assessed as compound remaining at 1mM at 37 degC after 48 hrs by HPLC analysis relative to control. Conditions: read-out: Stability. It counts as physicochemical.
Data set [17] can be described thus: Stability of compound in 10% FBS assessed as compound remaining at 1mM after 1 hr by HPLC analysis relative to control. It counts as ADME, cell-free, Bos taurus, Serum. Conditions: cattle, read-out: Stability. The procedure, abridged: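 Peptide dissolved at 1 mM in culture medium with 10% FBS, incubated at 37°C; samples taken over time and analysed by C18 HPLC, UV 220 nm; remaining peptide from peak intensity relative to original peak.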

For data set [18], the target named is T1, C-X-C chemokine receptor type 4. As to the kind of experiment: Antagonist activity at CXCR4 (unknown origin) expressed in CHO cells assessed as reduction in basal phosphorylated AKT expression at 50 uM incubated for 30 mins followed by measured after 5 mins by Western blot analysis. In kind it is cell-based.
Data set [19] deals with C-X-C chemokine receptor type 4 (Homo sapiens), P61073 [R30A]. The data set is described as follows: Binding affinity to CXCR4 R30A mutant (unknown origin) expresssed in CHO cells at 200 nM incubated for 30 mins by 12G5 antibody based fluorescence analysis. It counts as cell-based. The procedure, abridged:
as §4

Data set [20] addresses T1, C-X-C chemokine receptor type 4. As to the kind of experiment: Inhibition of N-terminal flag-tagged CXCR4 (unknown origin) internalization expressed in CHO cells incubated for 45 mins and measured after 1 hr by FITC-labeled anti-flag antibody based fluorescence analysis.
For data set [21], the system named is Human immunodeficiency virus 1. As to the kind of experiment: Antiviral activity against Human immunodeficiency virus 1 NL4-3 infected in human PBMC cells assessed as inhibition of extracellular p24 level preincubated with cells for 2 hrs followed by viral infection for 2 hrs and measured after 5 days by ELISA.

Activity calls are given as the source filed them. The rule behind the calls is not given here.

T1 sequence (P61073 whole entry): as the sequence (P61073 whole entry W195A) above, with A195W counted along it
C-X-C chemokine receptor type 4 (Homo sapiens), P61073 [V112A], sequence (P61073 whole entry V112A): as the sequence (P61073 whole entry W195A) above, with V112A, A195W counted along it
C-X-C chemokine receptor type 4 (Homo sapiens), P61073 [Y45A], sequence (P61073 whole entry Y45A): as the sequence (P61073 whole entry W195A) above, with Y45A, A195W counted along it
C-X-C chemokine receptor type 4 (Homo sapiens), P61073 [Y116A], sequence (P61073 whole entry Y116A): as the sequence (P61073 whole entry W195A) above, with Y116A, A195W counted along it
C-X-C chemokine receptor type 4 (Homo sapiens), P61073 [Q200A], sequence (P61073 whole entry Q200A): as the sequence (P61073 whole entry W195A) above, with A195W, Q200A counted along it
C-X-C chemokine receptor type 4 (Homo sapiens), P61073 [E288Q], sequence (P61073 whole entry E288Q): as the sequence (P61073 whole entry W195A) above, with A195W, E288Q counted along it
C-X-C chemokine receptor type 4 (Homo sapiens), P61073 [D262N], sequence (P61073 whole entry D262N): as the sequence (P61073 whole entry W195A) above, with A195W, D262N counted along it
C-X-C chemokine receptor type 4 (Homo sapiens), P61073 [R30A], sequence (P61073 whole entry R30A): as the sequence (P61073 whole entry W195A) above, with R30A, A195W counted along it
C-X-C chemokine receptor type 4 (Homo sapiens), P61073 [W94A], sequence (P61073 whole entry W94A): as the sequence (P61073 whole entry W195A) above, with W94A, A195W counted along it

Regarding `CC(C)C[C@@H](N)C(=O)NCC(=O)N[C@H](C)C(=O)N[C@H](CO)C(=O)N[C@H](Cc1c[nH]c2ccccc12)C(=O)N[C@H](Cc1cnc[nH]1)C(=O)N[C@H](CCCNC(=N)N)C(=O)N1CCC[C@@H]1C(=O)N[C@H](CC(=O)O)C(=O)N[C@H](CCCCN)C(=O)N[C@H](CCCCN)C(=O)N[C@H](CCCNC(=N)N)C(=O)NCCCCCC(=O)N[C@@H](CCCCN)C(=O)N[C@@H](CCCNC(=N)N)C(=O)N[C@@H](CCCCN)C(=O)N[C@H](C(=O)N[C@@H](CC(N)=O)C(=O)N[C@@H](CC(N)=O)C(=O)N[C@@H](CC(N)=O)C(=O)N1CCC[C@H]1C(=O)N[C@@H](CCCNC(=N)N)C(=O)N[C@H](C(=O)N[C@@H](CS)C(=O)O)[C@@H](C)O)[C@@H](C)O`, the figures for the inhibition in data set [1], in data set [2] and in [21] were 100%, “Dose-dependent effect” and “Dose-dependent effect”, respectively. The result in data set [3], in data set [14], in [18] and in data set [19] was Active. Also, the IC50 was found to be 14 nM in data set [4], 16 nM in data set [15] and 93 nM in [21]. Also, the outcome in data set [5], in data set [6], in data set [7], in [8], in data set [9] and in [10] was inactive. Besides, the outcome in [11], in data set [12] and in [20] was inactive. In the data set on PBMC, the Activity result is reported as “Non-Toxic”. The inhibition at 0.1 µM in [13] was 16%. The remaining at 48 h, 1000 µM in data set [16] is 87%. In addition, the remaining at 1 h, 1000 µM in data set [17] came to 80%.

The record behind these values is ChEMBL document CHEMBL4393672, “High affinity CXCR4 inhibitors generated by linking low affinity peptides” (Eur J Med Chem, 2019).
